Experimental data pooled from the literature.
Cell line: HEL
Effect on: cell growth or viability

SMILES	setting	CC50
C[C@H](NC(=O)[C@@]1(Cc2ccccc2)CCN1C(=O)OCc1ccccc1)C(=O)N(C)C	72 h	> 100 µM
CCOP(=O)(OCC)[C@@H]1C[C@@H](n2cc(Cn3ccc(=O)[nH]c3=O)nn2)ON1C (racemic)	72 h	> 100 µM
C[C@H](NC(=O)[C@]1(Cc2ccccc2)CCN1C(=O)OCc1ccccc1)C(=O)NCc1ccccc1	72 h	42 µM
CCOP(=O)(OCC)[C@H]1C[C@@H](Cn2c(=O)n(C(=O)c3ccccc3)c(=O)c3ccccc32)ON1C		> 100 µM
CCCCCCCCCCCCCCCCOCCCOP(=O)(O)COCCn1cnc2c(=O)[nH]c(=O)[nH]c21	72 h	10 µM
Nc1nc2c(ncn2COCCO)c(=O)[nH]1		440 µM
CCOP(=O)(OCC)[C@@H]1C[C@H](n2cc(-c3nccn3C)nn2)ON1C	72 h	> 100 µM
O=c1[nH]c(=O)c2ncn(CC(CO)OCP(=O)(O)O)c2[nH]1 (racemic)	72 h	≥ 300 µM
CCOP(=O)(OCC)[C@@H]1C[C@@H](n2cc(Cn3ccc(NC(C)=O)nc3=O)nn2)ON1C (racemic)	72 h	> 100 µM
CC(C)CNC(=O)[C@H](C)NC(=O)[C@@]1(Cc2ccccc2)CCN1C(=O)OCc1ccccc1	72 h	> 100 µM
